Test results published in ChEMBL document CHEMBL3407418, “Fragment-based drug discovery of 2-thiazolidinones as BRD4 inhibitors: 2. Structure-based optimization” (J Med Chem, 2015).
pIC50: −log10 of the molar value.

How the values were obtained:
[1] = molecular target: T1, Bromodomain-containing protein 4 (Homo sapiens, UniProt O60885); assay: Inhibition of BRD4(1) (unknown origin) incubated for 4 hrs by (+)-JQ1 fluorescent ligand based fluorescence anisotrophy
HT-29 = assay: Growth inhibition of human HT-29 cells after 72 hrs by SRB assay; assay type: functional, cell-based; conditions: HT-29, 72 h
In short: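 HT-29 cells are grown in McCoy's 5A with 10% FBS at 37 °C, 5% CO2. DMSO stocks (0.01 mol/L) are diluted in normal saline just before use. Cells are treated in triplicate with gradient concentrations for 72 h at 37 °C.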

[2] = molecular target: Bromodomain-containing protein 2 (Homo sapiens) (UniProt P25440); assay: Binding affinity to BRD2(1) (unknown origin) assessed as increase in protein melting temperature at 50 umol by real-time PCR system based thermal shift assay
In short: (§1)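 Bromodomain proteins in 10 mmol HEPES pH 7.5, 500 mmol NaCl at 75 μg/mL final; compound at 50 µmol final; SYPRO Orange probe at 1:1000. Four replicates per protein mixture. Melt curve read on a real-time PCR instrument, heating 25 °C to 99 °C at 1 °C/min under continuous fluorescence reading; binding taken as the rise in protein melting temperature.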

[3] = molecular target: Histone acetyltransferase p300 (Homo sapiens) (UniProt Q09472); assay: Binding affinity to EP300 (unknown origin) assessed as increase in protein melting temperature at 50 umol by real-time PCR system based thermal shift assay; in short: as §1
[4] = molecular target: SWI/SNF-related matrix-associated actin-dependent regulator of chromatin subfamily A member 4 (Homo sapiens) (UniProt P51532); assay: Binding affinity to BRG1 (unknown origin) assessed as increase in protein melting temperature at 50 umol by real-time PCR system based thermal shift assay; in short: as §1
CYP3A4 [5] = molecular target: T2, CYP3A4 (Homo sapiens, UniProt P08684); assay: Inhibition of CYP3A4 in human liver microsomes at 10 uM using midazolam substrate preincubated for 5 mins before NADPH addition and measured after 20 mins post NADPH addition; assay type: ADME; conditions: probe midazolam
In short: (§2)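 Human liver microsomes 0.2 mg/mL, 1 mmol NADPH, 100 mmol phosphate pH 7.4, probe cocktail (10 μM midazolam, 100 μM testosterone, 10 μM dextromethorphan, 20 μM diclofenac, 100 μM phenacetin, 100 μM mephenytoin), test compound 10 μM or PBS; organic solvent <1%. 5 min preincubation at 37 °C, NADPH-generating system start, 20 min reaction; inhibition from metabolite formation relative to PBS.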

CYP3A4 [6] = molecular target: T2, CYP3A4; assay: Inhibition of CYP3A4 in human liver microsomes at 10 uM preincubated for 5 mins before NADPH addition and measured after 20 mins post NADPH addition; assay type: ADME
CYP1A2 = molecular target: T3, CYP1A2 (Homo sapiens, UniProt P05177); assay: Inhibition of CYP1A2 in human liver microsomes at 10 uM using phenacetin substrate preincubated for 5 mins before NADPH addition and measured after 20 mins post NADPH addition; assay type: ADME; conditions: probe phenacetin; in short: as §2
T3 sequence (P05177 whole entry): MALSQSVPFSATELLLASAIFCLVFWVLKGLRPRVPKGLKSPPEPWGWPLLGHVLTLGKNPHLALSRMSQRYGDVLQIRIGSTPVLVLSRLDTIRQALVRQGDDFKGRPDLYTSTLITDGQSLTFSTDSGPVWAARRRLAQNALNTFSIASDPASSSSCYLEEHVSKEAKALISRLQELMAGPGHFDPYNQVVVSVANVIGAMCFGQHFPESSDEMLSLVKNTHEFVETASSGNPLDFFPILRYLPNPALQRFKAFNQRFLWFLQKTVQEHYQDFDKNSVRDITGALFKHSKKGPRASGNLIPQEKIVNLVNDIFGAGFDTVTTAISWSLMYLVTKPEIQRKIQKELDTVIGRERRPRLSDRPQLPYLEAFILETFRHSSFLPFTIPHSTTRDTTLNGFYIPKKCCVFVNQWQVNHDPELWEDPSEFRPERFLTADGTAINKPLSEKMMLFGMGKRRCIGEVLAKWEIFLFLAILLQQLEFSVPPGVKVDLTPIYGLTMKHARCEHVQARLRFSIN

[7] = molecular target: T1, Bromodomain-containing protein 4
[8] = Growth inhibition of human MM1S cells after 72 hrs by CellTiter-Glo luminescent cell viability assay; conditions: MM1.S
MV4-11 = assay: Growth inhibition of human MV4-11 cells after 72 hrs by CellTiter-Glo luminescent cell viability assay; conditions: MV4-11, 72 h

Bromodomain-containing protein 2 (Homo sapiens), sequence (P25440 whole entry, looked up): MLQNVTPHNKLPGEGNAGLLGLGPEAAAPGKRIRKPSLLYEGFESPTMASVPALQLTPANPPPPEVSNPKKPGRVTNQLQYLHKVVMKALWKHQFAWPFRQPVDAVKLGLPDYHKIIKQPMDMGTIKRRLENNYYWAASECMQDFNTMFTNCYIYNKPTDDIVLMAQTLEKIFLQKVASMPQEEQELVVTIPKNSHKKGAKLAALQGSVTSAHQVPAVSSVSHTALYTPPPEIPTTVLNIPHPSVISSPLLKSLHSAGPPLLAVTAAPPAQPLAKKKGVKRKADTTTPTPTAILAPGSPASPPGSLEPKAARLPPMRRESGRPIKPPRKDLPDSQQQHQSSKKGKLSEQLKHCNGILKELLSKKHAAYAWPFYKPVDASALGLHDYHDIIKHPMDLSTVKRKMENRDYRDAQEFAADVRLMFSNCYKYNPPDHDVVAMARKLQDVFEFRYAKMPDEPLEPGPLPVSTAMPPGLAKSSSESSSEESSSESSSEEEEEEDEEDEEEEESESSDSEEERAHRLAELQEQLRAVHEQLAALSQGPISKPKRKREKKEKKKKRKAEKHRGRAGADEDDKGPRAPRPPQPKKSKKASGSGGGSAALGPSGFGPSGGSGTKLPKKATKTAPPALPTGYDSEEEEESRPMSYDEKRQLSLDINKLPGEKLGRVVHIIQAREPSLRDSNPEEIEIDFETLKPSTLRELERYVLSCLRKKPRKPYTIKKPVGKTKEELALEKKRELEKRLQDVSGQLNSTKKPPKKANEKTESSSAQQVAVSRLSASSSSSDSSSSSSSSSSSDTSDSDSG
Histone acetyltransferase p300 (Homo sapiens), sequence (Q09472 whole entry): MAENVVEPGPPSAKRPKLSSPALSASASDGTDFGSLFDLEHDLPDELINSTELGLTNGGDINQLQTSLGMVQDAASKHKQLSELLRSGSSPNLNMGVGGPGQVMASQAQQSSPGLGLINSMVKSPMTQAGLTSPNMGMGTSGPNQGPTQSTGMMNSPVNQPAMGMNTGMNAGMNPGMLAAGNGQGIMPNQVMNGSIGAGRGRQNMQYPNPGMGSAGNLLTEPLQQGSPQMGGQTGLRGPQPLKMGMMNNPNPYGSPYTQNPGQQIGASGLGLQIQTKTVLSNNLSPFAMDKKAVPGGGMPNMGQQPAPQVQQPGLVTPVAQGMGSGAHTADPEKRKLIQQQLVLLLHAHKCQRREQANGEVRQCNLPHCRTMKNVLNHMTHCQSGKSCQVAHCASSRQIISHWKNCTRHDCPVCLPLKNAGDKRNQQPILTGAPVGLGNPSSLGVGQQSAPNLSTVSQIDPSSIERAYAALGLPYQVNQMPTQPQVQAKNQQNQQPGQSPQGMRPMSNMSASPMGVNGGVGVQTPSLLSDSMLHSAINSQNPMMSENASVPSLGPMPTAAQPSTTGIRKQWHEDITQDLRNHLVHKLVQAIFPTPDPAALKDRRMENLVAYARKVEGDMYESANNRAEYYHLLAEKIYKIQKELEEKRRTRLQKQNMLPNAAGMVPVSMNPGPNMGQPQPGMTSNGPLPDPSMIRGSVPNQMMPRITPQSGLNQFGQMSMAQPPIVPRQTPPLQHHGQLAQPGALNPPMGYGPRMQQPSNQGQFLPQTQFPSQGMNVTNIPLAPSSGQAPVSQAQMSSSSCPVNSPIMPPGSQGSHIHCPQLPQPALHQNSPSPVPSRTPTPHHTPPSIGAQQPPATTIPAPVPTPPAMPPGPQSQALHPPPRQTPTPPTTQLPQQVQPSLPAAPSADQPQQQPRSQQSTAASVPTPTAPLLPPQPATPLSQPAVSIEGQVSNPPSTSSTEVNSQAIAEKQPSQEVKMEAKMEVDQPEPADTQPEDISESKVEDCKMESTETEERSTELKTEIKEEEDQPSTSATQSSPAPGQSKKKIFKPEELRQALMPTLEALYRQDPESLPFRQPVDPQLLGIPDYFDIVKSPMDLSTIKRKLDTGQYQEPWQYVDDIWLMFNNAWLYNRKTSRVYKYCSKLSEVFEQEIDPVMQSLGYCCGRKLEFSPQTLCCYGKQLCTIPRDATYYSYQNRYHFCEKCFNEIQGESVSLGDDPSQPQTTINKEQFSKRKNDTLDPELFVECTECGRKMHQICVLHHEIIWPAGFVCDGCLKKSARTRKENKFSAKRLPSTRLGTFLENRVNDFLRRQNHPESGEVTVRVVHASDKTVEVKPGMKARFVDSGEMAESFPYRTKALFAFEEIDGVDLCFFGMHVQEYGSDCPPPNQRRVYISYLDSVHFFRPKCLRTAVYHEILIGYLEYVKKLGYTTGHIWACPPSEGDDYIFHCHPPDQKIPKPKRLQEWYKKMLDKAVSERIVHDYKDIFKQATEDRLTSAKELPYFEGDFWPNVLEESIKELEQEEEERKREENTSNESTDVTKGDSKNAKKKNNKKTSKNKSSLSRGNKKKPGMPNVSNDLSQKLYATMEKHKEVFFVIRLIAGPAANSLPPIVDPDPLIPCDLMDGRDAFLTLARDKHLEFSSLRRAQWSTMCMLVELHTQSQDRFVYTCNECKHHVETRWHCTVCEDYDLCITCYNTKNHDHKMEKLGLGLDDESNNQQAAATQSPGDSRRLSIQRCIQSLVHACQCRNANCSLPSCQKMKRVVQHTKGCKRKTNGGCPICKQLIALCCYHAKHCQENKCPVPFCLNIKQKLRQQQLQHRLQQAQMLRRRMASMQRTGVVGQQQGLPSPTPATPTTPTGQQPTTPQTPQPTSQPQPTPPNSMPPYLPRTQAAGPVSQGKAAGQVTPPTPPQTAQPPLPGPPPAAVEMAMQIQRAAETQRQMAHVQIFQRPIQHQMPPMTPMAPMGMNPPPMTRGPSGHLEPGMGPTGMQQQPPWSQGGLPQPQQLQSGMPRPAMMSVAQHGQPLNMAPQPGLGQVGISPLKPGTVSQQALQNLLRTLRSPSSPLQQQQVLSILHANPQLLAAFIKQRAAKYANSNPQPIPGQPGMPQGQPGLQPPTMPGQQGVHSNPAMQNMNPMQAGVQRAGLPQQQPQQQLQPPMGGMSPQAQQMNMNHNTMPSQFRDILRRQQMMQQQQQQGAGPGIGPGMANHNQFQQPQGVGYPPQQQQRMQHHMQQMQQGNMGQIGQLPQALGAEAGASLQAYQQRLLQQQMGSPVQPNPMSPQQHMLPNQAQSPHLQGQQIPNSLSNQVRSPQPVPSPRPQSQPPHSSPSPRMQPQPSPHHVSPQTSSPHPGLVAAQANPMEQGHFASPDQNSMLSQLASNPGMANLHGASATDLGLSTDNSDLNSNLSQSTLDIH
T2 sequence (P08684 whole entry): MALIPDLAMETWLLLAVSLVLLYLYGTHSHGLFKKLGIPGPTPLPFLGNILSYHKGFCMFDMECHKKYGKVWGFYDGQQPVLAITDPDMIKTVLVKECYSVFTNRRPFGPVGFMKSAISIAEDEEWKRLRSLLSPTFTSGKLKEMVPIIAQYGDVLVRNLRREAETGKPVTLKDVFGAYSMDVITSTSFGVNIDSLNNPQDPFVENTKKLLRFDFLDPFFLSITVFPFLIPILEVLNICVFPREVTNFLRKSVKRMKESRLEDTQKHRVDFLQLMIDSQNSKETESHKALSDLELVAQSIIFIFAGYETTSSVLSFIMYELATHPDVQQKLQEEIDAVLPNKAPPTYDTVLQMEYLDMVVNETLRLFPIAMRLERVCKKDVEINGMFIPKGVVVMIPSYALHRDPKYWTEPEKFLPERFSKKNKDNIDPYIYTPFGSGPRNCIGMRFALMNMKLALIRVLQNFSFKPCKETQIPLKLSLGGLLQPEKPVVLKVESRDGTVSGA

Structure (SMILES) | pIC50 [1] | pIC50 (HT-29) | ΔTm [2] | ΔTm [3] | ΔTm [4] | inhibition at 20 min, 10 µM (CYP3A4 [5]) | inhibition at 20 min, 10 µM (CYP3A4 [6]) | inhibition at 20 min, 10 µM (CYP1A2) | ΔTm [7] | pIC50 [8] | pIC50 (MV4-11)
O=C(Nc1cc(-c2csc(=O)[nH]2)cc(S(=O)(=O)NC2CCCC2)c1)C1CC1 | 7.22 | 5.24 | 5.63 °C | -0.54 °C | 1.03 °C | 14% | 21% | 29% | 8.48 °C | 5.98 | 6.64
Cc1c(N)cc(-c2csc(=O)[nH]2)cc1S(=O)(=O)NC1CCCC1 | 6.85 | 6.07 | 5.04 °C | 0.19 °C | 0.57 °C | 42% | 46% | 17% | 7.25 °C | 6.24 | 6.74
Nc1ccc(-c2csc(=O)[nH]2)cc1S(=O)(=O)NC1CCCC1 | 6.92 | 5.48 | 4.06 °C | -0.08 °C | 0.39 °C | 70% | 82% | 22% | 7.76 °C | 6.10 | 6.54
Cc1c(Br)cc(-c2csc(=O)[nH]2)cc1S(=O)(=O)NC1CCCC1 | 7.22 | 5.26 | 5.92 °C | -1.01 °C | 0.94 °C | 42% | 53% | 47% | 9.22 °C | 6.00 | 6.85
COc1ccc(-c2csc(=O)[nH]2)cc1S(=O)(=O)NC1CCCC1 | 6.12 | 5.41 | 2.82 °C | 0.49 °C | 0.41 °C | 20% | 30% | 3% | 5.19 °C | 5.62 | 6.26
Cc1ccc(-c2csc(=O)[nH]2)cc1S(=O)(=O)NC1CCCC1 | 6.66 | 5.40 | 3.47 °C | -0.17 °C | 0.69 °C | 62% | 68% | 52% | 6.3 °C | 5.72 | 6.34
